The values below come from ChEMBL document CHEMBL4334486 (J Med Chem, 2019).

Activity calls are given as the source filed them. The calls are words filed in the database; no cut-off is given here.

Series [1] can be described thus: Toxicity in human CFBEdeltaF cells isolated from CF patient at 20 uM incubated for 24 hrs by LDH assay. It counts as cell-based. In short, it runs like this: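 CF bronchial epithelial CFBEΔF monolayers are treated with compound at 20 μM (water vehicle control) for 24 h. Cytotoxicity is measured as LDH released into the medium. Triton is the lysis reference.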

The subject of series [2] is Pseudomonas aeruginosa. Put plainly: Antibiofilm activity against Pseudomonas aeruginosa PAO1 assessed as inhibition of biofilm formation incubated for 8 hrs at 20 uM by crystal violet based O'Toole method relative to control. It counts as functional. Conditions: PAO1, 8 h. The procedure, abridged: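 O'Toole biofilm assay. PAO1 is grown in M63 minimal medium with 0.4% arginine and 1 mM MgSO4. Compound at 20 μM, or an equal volume of water as vehicle control, is added at inoculation. Incubation is 8 h at 37 °C. Growth is read at 550 nm on removed medium. Biofilm is stained with 0.1% crystal violet and quantified.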

For series [3], the target named is Fucose-binding lectin PA-IIL (Pseudomonas aeruginosa (strain ATCC 15692 / DSM 22644 / CIP 104116 / JCM14847 / LMG 12228 / 1C / PRS 101 / PAO1), UniProt Q9HYN5). Nature of the series: Inhibition of Pseudomonas aeruginosa LecB by fluorescence polarization assay. A general note: In fluorescence polarisation assays a small probe gives low polarisation when free and higher when bound to something large.
Sequence of Fucose-binding lectin PA-IIL (Q9HYN5 whole entry): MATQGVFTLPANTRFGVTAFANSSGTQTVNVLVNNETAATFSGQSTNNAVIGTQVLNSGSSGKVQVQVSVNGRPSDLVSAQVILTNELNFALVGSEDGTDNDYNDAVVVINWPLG

The test system of series [4] is Pseudomonas aeruginosa. Put plainly: Induction of fluorescent pyoverdine-1 siderophore production in siderophore-producing Pseudomonas aeruginosa PAO1 at 0.125 to 128 ug/mL incubated for 24 hrs under iron-supplemented succinate minimal medium in the presence of 50 uM of FeCl3. In kind it is functional, organism-based. The procedure, abridged:
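PAO1 in succinate minimal medium with 8 μg/mL (50 μM) FeCl3, compound from DMSO dilutions. Plates are incubated 24 h at 35 °C. Iron-free pyoverdine is read by absorbance at 405 nm and by fluorescence (excitation 400 nm, emission 447 nm), with cell-free baselines. Runs are in duplicate at least twice, mean + SD.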

For series [5], the system named is Pseudomonas aeruginosa. Nature of the series: Antimicrobial activity against siderophore-producing Pseudomonas aeruginosa PAO1 assessed as inhibition of bacterial growth at 0.125 to 128 ug/mL under iron-supplemented succinate minimal medium in the presence of 50 uM of FeCl3. In kind it is functional, organism-based. In short, it runs like this: (§1)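 Succinate minimal medium with FeCl3 at 8 μg/mL (50 μM), inoculated with the strain at 0.5 McFarland. Compound is added from 2-fold DMSO dilutions; DMSO alone is the growth control. Incubation is 24 h. OD600 gives growth, with cell-free baselines. Runs are at least duplicate, mean + SD; Mann−Whitney test, p<0.05.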

Series [6] concerns Pseudomonas aeruginosa. Nature of the series: Antimicrobial activity against Pseudomonas aeruginosa PAO1 assessed as inhibition of bacterial growth under Mueller-Hinton conditions without iron supplementation. It counts as functional. The procedure, abridged: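 Ciprofloxacin and deferoxamine serve as controls. MIC is taken as the highest dilution with visually clear wells.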

Series [7] has as its system Pseudomonas aeruginosa. Nature of the series: Antibiofilm activity against Pseudomonas aeruginosa PAO1 assessed as inhibition of biofilm formation incubated for 24 to 25 hrs at 50 uM by WST8 dye based Diggle-protocol method relative to control. In kind it is functional. In short, it runs like this:
(§2)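 Modified Diggle microtiter method. Medium is 0.25% (w/v) nutrient broth no. 2 containing compound. PAO1 is grown overnight in LB, washed, and inoculated normalized to OD600 of 1. Plates are incubated humid for 24−25 h at 37 °C and washed twice with water. Wells are then stained for 3 h at 37 °C with 0.5 mM WST-8 plus 20 μM phenazine ethosulfate. Supernatant absorbance is read at 450 nm to give viable biofilm cells.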
For orientation: Formazan colour is commonly taken as a measure of viable cells.

In series [8] the test system is Pseudomonas aeruginosa. Nature of the series: Antimicrobial activity against siderophore-deficient Pseudomonas aeruginosa PAD07 in siderophore-deficient PAD07 assessed as inhibition of bacterial growth at 0.0625 to 128 ug/mL incubated for 24 hrs under iron-supplemented succinate minimal medium in the presence of 50 uM of FeCl3. It counts as functional, organism-based. In short, it runs like this:
as §1

The test system of series [9] is Pseudomonas aeruginosa. Put plainly: Antibiofilm activity against Pseudomonas aeruginosa PAO1 assessed as inhibition of biofilm formation incubated for 8 hrs at 20 uM by crystal violet based O'Toole method relative to control.
The target of series [10] is Fucose-binding lectin PA-IIL (Pseudomonas aeruginosa (strain ATCC 15692 / DSM 22644 / CIP 104116 / JCM14847 / LMG 12228 / 1C / PRS 101 / PAO1)) (UniProt Q9HYN5). Put plainly: Potency index, ratio of IC50 for Me-alpha-L-fucoside to IC50 for test compound for inhibition of Pseudomonas aeruginosa LecB by fluorescence polarization assay.
Sequence of Fucose-binding lectin PA-IIL (Pseudomonas aeruginosa (strain ATCC 15692 / DSM 22644 / CIP 104116 / JCM14847 / LMG 12228 / 1C / PRS 101 / PAO1)) (Q9HYN5 as listed by the source): as the sequence (Q9HYN5 whole entry) above
The subject of series [11] is Pseudomonas aeruginosa. Put plainly: Antimicrobial activity against Pseudomonas aeruginosa PAO1 assessed as inhibition of planktonic cells growth at >0.15 uM incubated for 24 to 25 hrs. It counts as functional, organism-based. In short, it runs like this: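 PAO1 inoculum from overnight LB culture, washed in 0.25% (w/v) nutrient broth no. 2, normalized to OD600 1 and added to the same broth containing the test compound. Incubation was 24−25 h at 37 °C in a humid environment. Planktonic growth was read from the supernatant: it was regrown in LB at 37 °C for 7−8 h and OD600 was compared with no-supernatant, or CFU were plated on LB agar.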

Series [12] addresses Fucose-binding lectin PA-IIL (Pseudomonas aeruginosa (strain ATCC 15692 / DSM 22644 / CIP 104116 / JCM14847 / LMG 12228 / 1C / PRS 101 / PAO1)) (UniProt Q9HYN5). Nature of the series: Potency index, ratio of IC50 for Me-alpha-D-mannoside to IC50 for test compound for inhibition of Pseudomonas aeruginosa LecB by fluorescence polarization assay.
In series [13] the test system is Pseudomonas aeruginosa. Put plainly: Antibiofilm activity against Pseudomonas aeruginosa PAO1 assessed as inhibition of biofilm formation incubated for 24 to 25 hrs at 20 uM in presence of sub-inhibitory concentration of tobramycin by WST8 dye based Diggle-protocol method relative to control. It counts as functional, organism-based. In short, it runs like this:
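Diggle WST-8 biofilm method. PAO1 in 0.25% nutrient broth is exposed to compound at 20 μM mixed with tobramycin at 0.1 μM (subinhibitory). Incubation is 24−25 h at 37 °C. Washed wells are stained 3 h with 0.5 mM WST-8 and 20 μM phenazine ethosulfate. A450 of the supernatant is read.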

The test system of series [14] is Pseudomonas aeruginosa. Nature of the series: Antibiofilm activity against Pseudomonas aeruginosa PAO1 assessed as inhibition of biofilm formation incubated for 24 to 25 hrs at 20 uM by WST8 dye based Diggle-protocol method relative to control. It counts as functional. The procedure, abridged:
as §2

Series [15] concerns Pseudomonas aeruginosa. Nature of the series: Toxicity in Pseudomonas aeruginosa PAO1 incubated for 24 to 25 hrs at 20 uM in presence of sub-inhibitory concentration of tobramycin by WST8 dye based Diggle-protocol method relative to control. It counts as organism-based. The settings on record: in vivo.

With `CC(C)(C)c1cc2c(OCCCn3cc(CN(O)C(=O)CCCCCn4cc(CO[C@H]5O[C@H](CO)[C@@H](O)[C@H](O)[C@H]5O)nn4)nn3)c(c1)Cc1cc(C(C)(C)C)cc(c1OCCCn1cc(CN(O)C(=O)CCCCCn3cc(CO[C@H]4O[C@H](CO)[C@@H](O)[C@H](O)[C@H]4O)nn3)nn1)Cc1cc(C(C)(C)C)cc(c1OCCCn1cc(CN(O)C(=O)CCCCCn3cc(CO[C@H]4O[C@H](CO)[C@@H](O)[C@H](O)[C@H]4O)nn3)nn1)Cc1cc(C(C)(C)C)cc(c1OCCCn1cc(CN(O)C(=O)CCCCCn3cc(CO[C@H]4O[C@H](CO)[C@@H](O)[C@H](O)[C@H]4O)nn3)nn1)C2`, the Activity entry in series [1] was “Non-Toxic”. Further, in the series with Pseudomonas aeruginosa [2], the inhibition at 20 µM is 92%.

On to `C[C@@H]1O[C@@H](OCc2cn(CCCCCC(=O)N(O)Cc3cn(CCCOc4c5cc(C(C)(C)C)cc4Cc4cc(C(C)(C)C)cc(c4OCCCn4cc(CN(O)C(=O)CCCCCn6cc(CO[C@@H]7O[C@@H](C)[C@@H](O)[C@@H](O)[C@@H]7O)nn6)nn4)Cc4cc(C(C)(C)C)cc(c4OCCCn4cc(CN(O)C(=O)CCCCCn6cc(CO[C@@H]7O[C@@H](C)[C@@H](O)[C@@H](O)[C@@H]7O)nn6)nn4)Cc4cc(C(C)(C)C)cc(c4OCCCn4cc(CN(O)C(=O)CCCCCn6cc(CO[C@@H]7O[C@@H](C)[C@@H](O)[C@@H](O)[C@@H]7O)nn6)nn4)C5)nn3)nn2)[C@@H](O)[C@H](O)[C@@H]1O`, for which the Activity result in series [1] was “Non-Toxic”; in the series on Pseudomonas aeruginosa [4], “Dose-dependent effect”. In addition, the IC50 in [3] is 0.249 µM. Besides, the result in the series on Pseudomonas aeruginosa [5] and with Pseudomonas aeruginosa [8] was inactive. For the same compound, in the series on Pseudomonas aeruginosa [6], the MIC is more than 512 µg/mL. Further, the inhibition entry in the series with Pseudomonas aeruginosa [7] and in the series with Pseudomonas aeruginosa [9] was “inactive” in each case. The inhibition at 20 µM in the series with Pseudomonas aeruginosa [2] stood at 72%. The Ratio IC50 in [10] was determined as 3.37.

With `NC[C@H]1O[C@H](O[C@H]2[C@H](O)[C@@H](O[C@H]3O[C@H](CO)[C@@H](O)[C@H](N)[C@H]3O)[C@H](N)C[C@@H]2N)[C@H](N)C[C@@H]1O`, the outcome with Pseudomonas aeruginosa [11] was Active.

Turning to `C[C@@H]1O[C@@H](OCc2cn(CCCCCC(=O)NOCc3ccccc3)nn2)[C@@H](O)[C@H](O)[C@@H]1O`, the IC50 in series [3] was 0.5 µM.

In [3], `O=C(CCCCCn1cc(CO[C@H]2O[C@H](CO)[C@@H](O)[C@H](O)[C@@H]2O)nn1)NOCc1ccccc1` displayed an IC50 of 146 µM.

As to `CC(C)(C)c1cc2c(OCCCn3cc(CN(O)C(=O)CCCCCn4cc(CO[C@H]5O[C@H](CO)[C@@H](O)[C@H](O)[C@@H]5O)nn4)nn3)c(c1)Cc1cc(C(C)(C)C)cc(c1OCCCn1cc(CN(O)C(=O)CCCCCn3cc(CO[C@H]4O[C@H](CO)[C@@H](O)[C@H](O)[C@@H]4O)nn3)nn1)Cc1cc(C(C)(C)C)cc(c1OCCCn1cc(CN(O)C(=O)CCCCCn3cc(CO[C@H]4O[C@H](CO)[C@@H](O)[C@H](O)[C@@H]4O)nn3)nn1)Cc1cc(C(C)(C)C)cc(c1OCCCn1cc(CN(O)C(=O)CCCCCn3cc(CO[C@H]4O[C@H](CO)[C@@H](O)[C@H](O)[C@@H]4O)nn3)nn1)C2`, the values for the Activity result (in series [1]; with Pseudomonas aeruginosa [4]; in the series with Pseudomonas aeruginosa [15]) were “Non-Toxic”, “Dose-dependent effect” and “Non-Toxic”, respectively. In addition, the Ratio IC50 in series [12] was found to be 236. Moreover, the IC50 in [3] is 0.664 µM. In addition, the outcome in the series on Pseudomonas aeruginosa [5] was inactive. Also, in the series with Pseudomonas aeruginosa [6], the MIC was more than 512 µg/mL. The inhibition result in the series on Pseudomonas aeruginosa [13] is “Active”. Besides, the inhibition at 20 µM in the series with Pseudomonas aeruginosa [14] was determined as 83%; in the series on Pseudomonas aeruginosa [2] it was 84%. Also, the inhibition at 50 µM with Pseudomonas aeruginosa [7] is 70%.

In general, inhibition refers to the change of the read-out against control, counted positive when it falls. The IC50 is the concentration needed to halve the response being measured. The low end stands for greater potency, the high end for weaker potency. One may read the MIC as the least concentration at which growth counts as inhibited.
